According to paper PMC4367188 (ACS Chemical Neuroscience, 2015):
Entries after “also recorded” stand apart in the source; their conditions may differ.

Assays:
[1] = biological target: Adrenergic β1 (Homo sapiens, UniProt P08588); assay: Lead Profiling Screen radioligand binding
[2] = biological target: DAT (Mus musculus, UniProt Q61327); assay: dopamine uptake in mouse forebrain synaptosomes; format: biochemical; details: 5 μM ML352
Procedure, shortened: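 Crude P2 synaptosomes from forebrains of male C57BL/6J mice (8–10 weeks), taken after decapitation under urethane. Incubated 10 min at 37 °C in Krebs bicarbonate buffer with 100 nM [3H]dopamine or [3H]serotonin ± test compound. Stopped on ice, rapidly filtered, counted by scintillation. Specific uptake defined with cocaine 1 μM (DAT) or citalopram 1 μM (SERT). Protein by BCA; n = 3.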

[3] = pharmacokinetics in male Sprague-Dawley rats; details: rat
[4] = biological target: Muscarinic M1 (Homo sapiens, UniProt P11229); assay: Lead Profiling Screen radioligand binding
Muscarinic M1, sequence (P11229 whole entry): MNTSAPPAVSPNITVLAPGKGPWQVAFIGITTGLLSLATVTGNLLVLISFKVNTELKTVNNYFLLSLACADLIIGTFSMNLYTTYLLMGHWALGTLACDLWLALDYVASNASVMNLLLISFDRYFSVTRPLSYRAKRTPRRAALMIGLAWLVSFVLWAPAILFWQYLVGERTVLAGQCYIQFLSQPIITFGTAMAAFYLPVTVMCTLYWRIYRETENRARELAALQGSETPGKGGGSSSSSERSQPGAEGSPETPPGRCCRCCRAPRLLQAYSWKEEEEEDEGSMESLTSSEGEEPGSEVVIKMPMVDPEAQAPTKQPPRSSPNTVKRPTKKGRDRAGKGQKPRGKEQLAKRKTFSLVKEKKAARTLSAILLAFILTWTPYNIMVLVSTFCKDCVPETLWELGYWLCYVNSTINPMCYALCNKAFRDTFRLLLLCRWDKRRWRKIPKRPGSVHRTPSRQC

[5] = biological target: ChAT (Mus musculus, UniProt Q03059); assay: ChAT activity in mouse forebrain extracts; format: biochemical; details: concentrations well above the CHT Ki
ChAT, sequence (Q03059 whole entry): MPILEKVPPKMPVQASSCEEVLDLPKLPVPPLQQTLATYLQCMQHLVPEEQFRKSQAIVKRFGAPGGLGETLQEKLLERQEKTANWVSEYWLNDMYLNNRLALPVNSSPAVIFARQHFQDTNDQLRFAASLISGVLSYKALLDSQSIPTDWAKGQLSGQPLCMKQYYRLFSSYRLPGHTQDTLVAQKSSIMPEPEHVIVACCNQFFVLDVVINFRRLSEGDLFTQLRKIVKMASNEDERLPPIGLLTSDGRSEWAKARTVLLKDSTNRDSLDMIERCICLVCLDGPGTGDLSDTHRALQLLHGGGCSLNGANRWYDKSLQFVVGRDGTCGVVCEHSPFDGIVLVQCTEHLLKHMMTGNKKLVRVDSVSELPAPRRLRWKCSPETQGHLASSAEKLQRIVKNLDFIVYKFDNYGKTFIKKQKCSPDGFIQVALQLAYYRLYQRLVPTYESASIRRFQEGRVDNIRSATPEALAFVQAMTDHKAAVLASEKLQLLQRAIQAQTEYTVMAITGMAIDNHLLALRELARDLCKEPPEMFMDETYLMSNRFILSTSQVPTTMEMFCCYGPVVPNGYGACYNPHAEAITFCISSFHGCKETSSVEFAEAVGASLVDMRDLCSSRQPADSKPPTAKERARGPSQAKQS

DAT, sequence (Q61327 whole entry): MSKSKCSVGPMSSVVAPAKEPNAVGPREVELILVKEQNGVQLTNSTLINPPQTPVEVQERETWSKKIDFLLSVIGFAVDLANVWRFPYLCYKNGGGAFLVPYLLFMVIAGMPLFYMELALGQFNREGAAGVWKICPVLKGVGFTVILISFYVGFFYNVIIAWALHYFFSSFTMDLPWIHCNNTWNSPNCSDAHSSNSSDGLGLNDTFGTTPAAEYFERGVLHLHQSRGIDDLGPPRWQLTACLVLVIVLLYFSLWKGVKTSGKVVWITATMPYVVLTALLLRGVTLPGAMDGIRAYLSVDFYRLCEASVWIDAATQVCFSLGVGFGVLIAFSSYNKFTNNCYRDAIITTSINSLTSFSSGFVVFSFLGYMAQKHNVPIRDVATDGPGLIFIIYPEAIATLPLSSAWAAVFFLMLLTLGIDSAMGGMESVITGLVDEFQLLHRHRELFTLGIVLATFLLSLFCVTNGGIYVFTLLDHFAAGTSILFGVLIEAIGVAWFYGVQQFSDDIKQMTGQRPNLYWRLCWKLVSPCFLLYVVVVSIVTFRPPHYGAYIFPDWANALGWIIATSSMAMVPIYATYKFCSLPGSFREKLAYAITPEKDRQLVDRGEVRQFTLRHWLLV
Adrenergic β1, sequence (P08588 whole entry): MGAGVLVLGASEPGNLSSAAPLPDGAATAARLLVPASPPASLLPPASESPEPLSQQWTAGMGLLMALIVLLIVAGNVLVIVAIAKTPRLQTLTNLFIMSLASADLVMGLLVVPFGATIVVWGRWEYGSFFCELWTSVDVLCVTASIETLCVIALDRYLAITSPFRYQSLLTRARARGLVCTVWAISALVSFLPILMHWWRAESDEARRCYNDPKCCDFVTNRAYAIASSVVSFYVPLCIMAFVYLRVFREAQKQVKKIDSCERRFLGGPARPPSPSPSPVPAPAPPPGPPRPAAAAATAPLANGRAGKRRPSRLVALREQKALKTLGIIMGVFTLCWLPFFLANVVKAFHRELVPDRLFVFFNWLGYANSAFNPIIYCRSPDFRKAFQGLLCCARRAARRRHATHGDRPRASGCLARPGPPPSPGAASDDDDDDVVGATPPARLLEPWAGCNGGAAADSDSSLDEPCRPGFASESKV

## COc1ccc(C(=O)NCc2cc(C(C)C)no2)cc1OC1CCN(C)CC1 [ML352, N-((3-isopropylisoxazol-5-yl)methyl)-4-methoxy-3-((1-methylpiperidin-4-yl)oxy)benzamide]
[1]
  inhibition at 10 µM: 2%
[2]
  inhibition of DAT: fails to inhibit
[3]; in vivo, iv, 1 mg/kg
  clearance: 107 mL/min/kg
  half-life: 30 min
[3]; plasma, iv, 1 mg/kg
  AUC: 150 ng·h/mL
[3]; plasma, po, 2.3 mg/kg
  AUC: 77.5 ng·h/mL
  Cmax: 32.6 ng/mL
  Tmax: 15 min
  bioavailability: 22%
[4]
  inhibition at 10 µM: 32%
[5]
  inhibition of ChAT activity: no ability; also recorded: lacks activity; also recorded: no inhibition
